Source: ChEMBL document CHEMBL5724801, “EUbOPEN Chemogenomics Library - Multiplex” (2024)
Where “and” joins values, the source holds several entries; their conditions need not be identical. Identical values can stand only once.

Columns and labels:
Fibroblast = assay: Multiplex assay against human fibroblast; assay type: toxicity, cell-based
Summary of the method: (§1)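 With compound added, live cells were imaged on a CQ1 microscope at 37°C and 5% CO2; staining with Hoechst33342, BioTracker Green Microtubule Cytoskeleton Dye, MitoTracker Red and Annexin V Alexa Fluor 680 had been done at seeding. The CellPathfinder machine-learning gating scheme split cells into Hoechst high-intensity objects or normal cells, normal cells into healthy, pyknosed or fragmented nuclei, and pyknosed cells into mitotic or apoptotic. The tubulin, mitochondrial-mass and membrane-permeability phenotypes are per cents of healthy-nucleus cells.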

HEK-293T = assay: Multiplex assay against HEK293T; assay type: toxicity, cell-based; settings: human; summary of the method: as §1
[1] = 12 h, 1 µM, compound concentration 1 uM
[2] = 12 h, 10 µM, compound concentration 10 uM
[3] = 24 h, 1 µM, compound concentration 1 uM
[4] = 24 h, 10 µM, compound concentration 10 uM
[5] = 48 h, 1 µM, compound concentration 1 uM
[6] = 48 h, 10 µM, compound concentration 10 uM

## Nc1nc(CC(=O)Nc2ccc(CCNC[C@H](O)c3ccccc3)cc2)cs1 [MIRABEGRON]
Fibroblast; [1]
  Population Apoptotic (%): 53% and 31%
  Population Fragmented Nuclei (%): 19% and 27%
  Population Healthy Nuclei (%): 62% and 52%
  Population Hoechst High Intensity Objects (%): 5% and 4%
  Population Membrane Permeable-Phenotype (%): 0% and 9%
  Population Mitochondria Different-Phenotype (%): 6% and 12%
  Population Mitotic Cells (%): 46% and 68%
  Population Normal (%): 94% and 95%
  Population Pyknosed Nuclei (%): 18% and 19%
  Population Tubulin-Different-Phenotype (%): 25% and 46%
  Total Cell Count: 164 and 189
Fibroblast; [2]
  Population Apoptotic (%): 46% and 30%
  Population Fragmented Nuclei (%): 15% and 31%
  Population Healthy Nuclei (%): 75% and 41%
  Population Hoechst High Intensity Objects (%): 3% and 5%
  Population Membrane Permeable-Phenotype (%): 0% and 1%
  Population Mitochondria Different-Phenotype (%): 4% and 3%
  Population Mitotic Cells (%): 53% and 69%
  Population Normal (%): 96% and 94%
  Population Pyknosed Nuclei (%): 9% and 27%
  Population Tubulin-Different-Phenotype (%): 19% and 45%
  Total Cell Count: 171 and 137
Fibroblast; [3]
  Population Apoptotic (%): 59% and 58%
  Population Fragmented Nuclei (%): 17% and 27%
  Population Healthy Nuclei (%): 64% and 57%
  Population Hoechst High Intensity Objects (%): 5%
  Population Membrane Permeable-Phenotype (%): 1% and 9%
  Population Mitochondria Different-Phenotype (%): 4% and 7%
  Population Mitotic Cells (%): 40% and 41%
  Population Normal (%): 94%
  Population Pyknosed Nuclei (%): 18% and 14%
  Population Tubulin-Different-Phenotype (%): 28% and 45%
  Total Cell Count: 156 and 179
Fibroblast; [4]
  Population Apoptotic (%): 53% and 55%
  Population Fragmented Nuclei (%): 15% and 29%
  Population Healthy Nuclei (%): 75% and 48%
  Population Hoechst High Intensity Objects (%): 2% and 4%
  Population Membrane Permeable-Phenotype (%): 0% and 4%
  Population Mitochondria Different-Phenotype (%): 4% and 6%
  Population Mitotic Cells (%): 46% and 44%
  Population Normal (%): 97% and 95%
  Population Pyknosed Nuclei (%): 8% and 21%
  Population Tubulin-Different-Phenotype (%): 24% and 44%
  Total Cell Count: 181 and 131
Fibroblast; [5]
  Population Apoptotic (%): 76% and 50%
  Population Fragmented Nuclei (%): 23% and 40%
  Population Healthy Nuclei (%): 60% and 52%
  Population Hoechst High Intensity Objects (%): 7% and 2%
  Population Membrane Permeable-Phenotype (%): 2% and 4%
  Population Mitochondria Different-Phenotype (%): 6% and 10%
  Population Mitotic Cells (%): 23% and 50%
  Population Normal (%): 92% and 97%
  Population Pyknosed Nuclei (%): 15% and 7%
  Population Tubulin-Different-Phenotype (%): 28% and 32%
  Total Cell Count: 176 and 195
Fibroblast; [6]
  Population Apoptotic (%): 64% and 75%
  Population Fragmented Nuclei (%): 18% and 39%
  Population Healthy Nuclei (%): 74% and 48%
  Population Hoechst High Intensity Objects (%): 4% and 3%
  Population Membrane Permeable-Phenotype (%): 0% and 6%
  Population Mitochondria Different-Phenotype (%): 4% and 6%
  Population Mitotic Cells (%): 35% and 25%
  Population Normal (%): 95% and 96%
  Population Pyknosed Nuclei (%): 7% and 12%
  Population Tubulin-Different-Phenotype (%): 21% and 51%
  Total Cell Count: 194 and 132
HEK-293T; [1]
  Population Apoptotic (%): 22% and 55%
  Population Fragmented Nuclei (%): 5% and 8%
  Population Healthy Nuclei (%): 84% and 80%
  Population Hoechst High Intensity Objects (%): 5%
  Population Membrane Permeable-Phenotype (%): 0%
  Population Mitochondria Different-Phenotype (%): 45% and 56%
  Population Mitotic Cells (%): 77% and 44%
  Population Normal (%): 94%
  Population Pyknosed Nuclei (%): 10% and 11%
  Population Tubulin-Different-Phenotype (%): 19%
  Total Cell Count: 455 and 332
HEK-293T; [2]
  Population Apoptotic (%): 32% and 44%
  Population Fragmented Nuclei (%): 5% and 11%
  Population Healthy Nuclei (%): 77% and 74%
  Population Hoechst High Intensity Objects (%): 7% and 8%
  Population Membrane Permeable-Phenotype (%): 0%
  Population Mitochondria Different-Phenotype (%): 51% and 64%
  Population Mitotic Cells (%): 67% and 56%
  Population Normal (%): 92% and 91%
  Population Pyknosed Nuclei (%): 17% and 14%
  Population Tubulin-Different-Phenotype (%): 41% and 29%
  Total Cell Count: 423 and 388
HEK-293T; [3]
  Population Apoptotic (%): 28% and 27%
  Population Fragmented Nuclei (%): 10% and 8%
  Population Healthy Nuclei (%): 80% and 83%
  Population Hoechst High Intensity Objects (%): 2% and 3%
  Population Membrane Permeable-Phenotype (%): 0%
  Population Mitochondria Different-Phenotype (%): 30% and 41%
  Population Mitotic Cells (%): 71% and 72%
  Population Normal (%): 97% and 96%
  Population Pyknosed Nuclei (%): 9% and 7%
  Population Tubulin-Different-Phenotype (%): 14% and 13%
  Total Cell Count: 635 and 390
